Test results from article PMC2229513 (The Journal of General Physiology, 2001).
Residue numbers refer to the chain shown, from its start. Where two headings read alike, the source gives them in different places.

Legend:
ENaC wt [1] = molecular target: T1, ENaC wt (Rattus norvegicus, UniProt P37089+P37090+P37091); experiment: Effect of extracellular MTSEA on INa; type: cell-based; conditions: 2-min extracellular application of 2.5 mM MTSEA
T1 sequence (P37089 1-698): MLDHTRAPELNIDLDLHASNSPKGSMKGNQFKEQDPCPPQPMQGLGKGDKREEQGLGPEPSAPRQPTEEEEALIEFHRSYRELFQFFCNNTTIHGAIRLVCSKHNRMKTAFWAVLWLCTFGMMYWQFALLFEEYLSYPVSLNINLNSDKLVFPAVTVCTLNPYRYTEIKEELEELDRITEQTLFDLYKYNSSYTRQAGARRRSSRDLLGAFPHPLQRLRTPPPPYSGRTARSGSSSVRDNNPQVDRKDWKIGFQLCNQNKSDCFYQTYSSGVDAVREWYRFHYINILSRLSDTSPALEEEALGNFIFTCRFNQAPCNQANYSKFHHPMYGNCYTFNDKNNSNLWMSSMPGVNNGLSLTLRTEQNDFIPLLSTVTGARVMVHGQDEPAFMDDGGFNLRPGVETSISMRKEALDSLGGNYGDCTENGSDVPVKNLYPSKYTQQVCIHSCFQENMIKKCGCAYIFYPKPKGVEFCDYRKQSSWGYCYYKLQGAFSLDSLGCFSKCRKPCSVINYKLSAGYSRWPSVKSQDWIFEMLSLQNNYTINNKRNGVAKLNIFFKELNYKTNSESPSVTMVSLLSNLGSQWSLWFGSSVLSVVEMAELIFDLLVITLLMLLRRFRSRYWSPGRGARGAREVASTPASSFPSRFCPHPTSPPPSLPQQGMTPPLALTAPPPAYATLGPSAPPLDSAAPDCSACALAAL
T1 sequence (P37090 1-638): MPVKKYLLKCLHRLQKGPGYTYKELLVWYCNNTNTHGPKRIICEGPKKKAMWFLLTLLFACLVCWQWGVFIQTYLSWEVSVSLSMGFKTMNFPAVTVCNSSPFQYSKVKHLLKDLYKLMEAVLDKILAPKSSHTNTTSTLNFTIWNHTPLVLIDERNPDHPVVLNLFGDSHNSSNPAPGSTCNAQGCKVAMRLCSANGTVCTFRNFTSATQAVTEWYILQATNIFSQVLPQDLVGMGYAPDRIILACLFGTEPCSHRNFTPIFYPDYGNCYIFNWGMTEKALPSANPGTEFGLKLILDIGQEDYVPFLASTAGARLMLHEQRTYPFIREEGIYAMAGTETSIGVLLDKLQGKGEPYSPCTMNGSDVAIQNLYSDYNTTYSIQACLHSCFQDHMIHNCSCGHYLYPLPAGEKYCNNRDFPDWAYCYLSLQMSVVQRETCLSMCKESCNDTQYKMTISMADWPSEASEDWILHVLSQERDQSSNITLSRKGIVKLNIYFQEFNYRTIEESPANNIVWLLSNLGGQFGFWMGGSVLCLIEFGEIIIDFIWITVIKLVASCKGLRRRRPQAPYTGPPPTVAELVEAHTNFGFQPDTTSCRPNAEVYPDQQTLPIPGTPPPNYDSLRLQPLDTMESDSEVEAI
T1 sequence (P37091 1-650): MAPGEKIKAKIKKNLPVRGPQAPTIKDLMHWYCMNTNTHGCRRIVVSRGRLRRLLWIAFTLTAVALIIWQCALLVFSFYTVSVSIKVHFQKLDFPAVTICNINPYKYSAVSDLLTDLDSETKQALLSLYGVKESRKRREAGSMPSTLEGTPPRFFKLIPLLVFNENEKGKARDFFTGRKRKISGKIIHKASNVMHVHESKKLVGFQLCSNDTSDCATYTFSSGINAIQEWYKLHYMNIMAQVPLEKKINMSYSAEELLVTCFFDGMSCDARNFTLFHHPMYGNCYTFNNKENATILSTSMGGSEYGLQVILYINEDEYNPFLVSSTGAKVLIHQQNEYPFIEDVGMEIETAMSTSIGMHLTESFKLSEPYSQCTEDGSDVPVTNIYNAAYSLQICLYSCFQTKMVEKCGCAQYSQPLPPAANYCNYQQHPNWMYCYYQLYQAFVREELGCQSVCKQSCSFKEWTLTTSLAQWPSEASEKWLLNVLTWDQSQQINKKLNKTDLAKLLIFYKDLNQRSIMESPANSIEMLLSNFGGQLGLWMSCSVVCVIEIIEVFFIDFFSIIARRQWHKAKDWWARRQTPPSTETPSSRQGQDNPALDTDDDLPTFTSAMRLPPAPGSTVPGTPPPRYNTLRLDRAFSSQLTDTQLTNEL
Procedure, shortened: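 Two-electrode voltage clamp was run on Xenopus oocytes 16–48 h after injecting rat αβγ ENaC cRNAs (100 nl, 100 ng/μl total). INa was the current sensitive to 100 μM amiloride. Aqueous MTSEA stock was made fresh, kept on ice and diluted into bath immediately before use.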

αS589H ENaC mutant = molecular target: T2, αS589H ENaC mutant (Rattus norvegicus, UniProt P37089+P37090+P37091, S589H); type: cell-based
T2 sequence (P37089 1-698 S589H): T1 sequence (P37089 1-698) with S589H
T2 sequence (P37090 1-638): T1 sequence (P37090 1-638)
T2 sequence (P37091 1-650): T1 sequence (P37091 1-650)
Procedure, shortened: (§1)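 Stage V–VI Xenopus oocytes were pressure-injected with 100 nl of equal amounts of rat α, β and γ ENaC cRNAs (mutations in α only), 100 ng/μl total. Two-electrode voltage clamp was done 16–48 h post-injection. For other permeant cations, Na+ was replaced at the same concentration.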

[2] = system: ENaC mutants of α (S583), β (G525) or γ subunit (G537); conditions: mutations of α S583, β G525 or γ G537; ref Schild et al. 1997; cited from earlier work
αS589N ENaC mutant = molecular target: T3, αS589N ENaC mutant (Rattus norvegicus, UniProt P37089+P37090+P37091, S589N); type: cell-based
T3 sequence (P37089 1-698 S589N): T1 sequence (P37089 1-698) with S589N
T3 sequence (P37090 1-638): T1 sequence (P37090 1-638)
T3 sequence (P37091 1-650): T1 sequence (P37091 1-650)
Procedure, shortened: as §1

αS589D ENaC mutant = molecular target: T4, αS589D ENaC mutant (Rattus norvegicus, UniProt P37089+P37090+P37091, S589D); type: cell-based
T4 sequence (P37089 1-698 S589D): T1 sequence (P37089 1-698) with S589D
T4 sequence (P37090 1-638): T1 sequence (P37090 1-638)
T4 sequence (P37091 1-650): T1 sequence (P37091 1-650)
Procedure, shortened: as §1

[3] = system: wt and mutant (αS589) ENaC channels; experiment: Block of ionic currents by 100 μM amiloride; type: cell-based, rat
Procedure, shortened: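 Oocytes were co-injected with rat αβγ ENaC cRNAs (100 nl, 100 ng/μl total, equal amounts of each subunit) and recorded by two-electrode voltage clamp 16–48 h later. Amiloride-sensitive current was taken as the difference between currents with and without 100 μM amiloride in the bath.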

αE598A ENaC mutant = molecular target: T5, αE598A ENaC mutant (Rattus norvegicus, UniProt P37089+P37090+P37091, E598A); experiment: Amiloride block of αE598A mutant; type: cell-based
T5 sequence (P37089 1-698 E598A): T1 sequence (P37089 1-698) with E598A
T5 sequence (P37090 1-638): T1 sequence (P37090 1-638)
T5 sequence (P37091 1-650): T1 sequence (P37091 1-650)

ENaC wt [4] = molecular target: T1, ENaC wt; type: cell-based
Procedure, shortened: as §1

| ratio of INa after MTSEA application relative to the initial INa (ENaC wt [1]) | IC50 (αS589H ENaC mutant) | increase of the IC50 for amiloride block (factor vs wt) (αS589H ENaC mutant; αS589H relative to ENaC wt) | IC50 (αS589N ENaC mutant; IC50 for amiloride block of the NH4+ current, NH4+ current, n = 6–7) | IC50 (αS589N ENaC mutant; IC50 for amiloride block, Na+ as the main extracellular cation, n = 6–16) | IC50 (αS589D ENaC mutant) | amiloride block compared with wt (αE598A ENaC mutant) | IC50 (ENaC wt [4]) | Compound | decrease of channel affinity for amiloride [2] | block of ionic currents [3] |
| --- | --- | --- | --- | --- | --- | --- | --- | --- | --- | --- |
| 0.77 ± 0.33 | – | – | – | – | – | – | – | CS(=O)(=O)SCCN [MTSEA, aminoethyl methanethiosulfate] | – | – |
| – | 2800 ± 650 nM | 16 | 190 ± 60 nM | 440 ± 50 nM | 100 ± 20 nM | not different from wt | 180 ± 80 nM | N=C(N)NC(=O)c1nc(Cl)c(N)nc1N [amiloride] | two to three orders of magnitude | completely blocked |
